Experimental data: ChEMBL document CHEMBL1155208 (Eur J Med Chem, 2009)

How the values were obtained:
Rattus norvegicus [1] = experiment: Acute toxicity in po dosed rat assessed as death after 1 week; type: organism-based; conditions: in vivo, 168 h
In short: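 Rats fasted 16 h, six per group, given various oral doses; deaths recorded daily over 1 week of observation after treatment.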

Rattus norvegicus [2] = experiment: Antiamnesic activity against scopolamine-induced memory loss in Wistar rat assessed as latency time at 0.1 mg/kg, ip measured for 15 mins by passive avoidance step-down task test; type: functional; set-up: unit not given beside the values; conditions: route intraperitoneal
In short: (§1)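 Male Wistar rats (200-250 g), scopolamine 0.4 mg/kg ip to induce memory loss; test compound 0.1 mg/kg ip given together with scopolamine. Passive avoidance step-down task run in a rodent memory evaluator. Read-outs: basal latency (s) to reach the shock-free zone over trials I-III, memory latency (s) and number of mistakes, given as mean ± S.E.M.; p < 0.005 taken as significant.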

Rattus norvegicus [3] = experiment: Antiamnesic activity against scopolamine-induced memory loss in Wistar rat assessed as time taken to reach shock free zone at 0.1 mg/kg, ip measured for 15 mins by passive avoidance step-down task test; type: functional; set-up: unit not given beside the values; conditions: route intraperitoneal; in short: as §1
[4] = biological target: T1, Muscarinic acetylcholine receptor M1 (Rattus norvegicus, UniProt P08482); experiment: Displacement of [3H]QNB from muscarinic M1 receptor in Wistar rat brain cortex membrane after 2 hrs by liquid scintillation counting; type: cell membranes
T1 sequence (P08482 whole entry): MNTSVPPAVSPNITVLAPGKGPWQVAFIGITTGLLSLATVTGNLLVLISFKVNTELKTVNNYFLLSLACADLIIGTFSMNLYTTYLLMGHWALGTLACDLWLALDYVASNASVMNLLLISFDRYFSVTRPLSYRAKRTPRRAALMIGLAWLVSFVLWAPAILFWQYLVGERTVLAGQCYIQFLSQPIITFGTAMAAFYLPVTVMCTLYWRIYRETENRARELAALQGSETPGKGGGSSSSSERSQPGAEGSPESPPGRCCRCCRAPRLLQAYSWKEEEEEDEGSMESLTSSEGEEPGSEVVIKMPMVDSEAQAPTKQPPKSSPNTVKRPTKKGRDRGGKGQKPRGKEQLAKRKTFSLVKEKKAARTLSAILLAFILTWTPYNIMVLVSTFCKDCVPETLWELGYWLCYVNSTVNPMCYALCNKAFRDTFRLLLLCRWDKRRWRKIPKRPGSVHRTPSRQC

Rattus norvegicus [5] = experiment: Effect on scopolamine-induced memory loss and learning impairment in Wistar rat assessed as transfer latency at 0.1 mg/kg, ip after 30 mins by elevated plus maze test; type: functional; set-up: unit not given beside the values; conditions: route intraperitoneal
In short: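 Male Wistar rats on an elevated plus maze. Scopolamine 0.4 mg/kg ip; test compound 0.1 mg/kg ip given together with scopolamine 30 min before exploration; controls received distilled water. On day 1 each rat explored the maze for 90 s. Transfer latency was measured on day 1 (TL1, learning) and on day 2 in the same animals (TL2, memory), and the average was reported.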

Rattus norvegicus [6] = experiment: Antiamnesic activity against scopolamine-induced memory loss in Wistar rat assessed as number of mistake done at 0.1 mg/kg, ip measured for 15 mins by passive avoidance step-down task test; type: functional; conditions: route intraperitoneal; in short: as §1

Row | SMILES | Activity (Rattus norvegicus [1]) | Activity (Rattus norvegicus [2]) | Activity (Rattus norvegicus [3]) | IC50 [4] [µM] | Ki [4] [µM] | Activity (Rattus norvegicus [5]) | Activity (Rattus norvegicus [6])
1 | CC(C)N1C(=O)CSC1C1=CCCN(C)C1 (stereo unspecified) | Non-toxic | 3 | 8 | 579 | 97 | 35 | 30
2 | CN1CCC=C(C2SCC(=O)N2c2ccc([N+](=O)[O-])cc2)C1 (stereo unspecified) | Non-toxic | 4 | 7 | 158 | 43 | 21 | 25
3 | CCN1C(=O)CSC1C1=CCCN(C)C1 (stereo unspecified) | Non-toxic | 2 | 4 | 670 | 230 | 45 | 21
4 | CN1CCC=C(C2SCC(=O)N2c2ccc(Br)cc2)C1 (stereo unspecified) | Non-toxic | 3 | 7 | 536 | 122 | 38 | 29
5 | CN1CCC=C(C2SCC(=O)N2c2ccc(Cl)cc2)C1 (stereo unspecified) | Non-toxic | 3 | 3 | 653 | 200 | 42 | 28
6 | CN1CCC=C(C2SCC(=O)N2c2ccc(C(=O)O)cc2)C1 (stereo unspecified) | Non-toxic | 4 | 6 | 74 | 37 | 18 | 14
7 | Cc1ccc(N2C(=O)CSC2C2=CCCN(C)C2)c([N+](=O)[O-])c1 (stereo unspecified) | Non-toxic | 3 | 5 | 626 | 125 | 40 | 25
8 | CCCCCCN1C(=O)CSC1C1=CCCN(C)C1 (stereo unspecified) | Non-toxic | 4 | 7 | 632 | 110 | 30 | 21
9 | CN1CCC=C(C2SCC(=O)N2c2ccc(Nc3ccccc3)cc2)C1 (stereo unspecified) | Non-toxic | 3 | 5 | 48 | 19 | 14 | 16
10 | CN1CCC=C(C2SCC(=O)N2c2ccccc2)C1 (stereo unspecified) | Non-toxic | 4 | 8 | 886 | 105 | 44 | 32
11 | CN1CCC=C(C2SCC(=O)N2c2cccc(O)c2)C1 (stereo unspecified) | Non-toxic | 3 | 6 | 563 | 102 | 22 | 23
12 | CCCCN1C(=O)CSC1C1=CCCN(C)C1 (stereo unspecified) | Non-toxic | 4 | 5 | 68 | 32 | 17 | 12
13 | CN1CCC=C(C2SCC(=O)N2Cc2ccccc2)C1 (stereo unspecified) | Non-toxic | 4 | 7 | 789 | 149 | 19 | 30
